Assay results as given in publication PMC8645912 (ESMO Open, 2021).
Several values for one entry are separate records, joined by “and”; a condition that tells them apart may be missing. Equal values may be shown once. Read-outs that look alike come from different tables or passages of the source. Each block holds one compound with its values, some of them ahead of it.

How the values were obtained:
[1] = system: metastatic renal cell carcinoma; conditions: mRCC; cited from earlier work
[2] = Cabozantinib plasma PK monitoring; assay type: in vivo, human
[3] = PK/PD relation for efficacy: cabozantinib PK at progressive disease; assay type: in vivo, human; conditions: human, plasma, oral
[4] = system: metastatic renal cell carcinoma; test: as above; assay type: in vivo, human
[5] = assay type: in vivo, human; conditions: for AUC: human, plasma, oral
[6] = Adverse events in the study cohort; assay type: in vivo, human
Outline: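 Clinical examination and blood tests every 4-6 weeks. Adverse events graded by CTCAE v5.0. Relevant toxicity defined as grade 3-4, or grade 2 requiring dose reduction or discontinuation. Each patient counted once for toxicity.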

[7] = system: metastatic renal cell carcinoma; conditions: METEOR trial; cited from earlier work
[8] = system: metastatic renal cell carcinoma; conditions: CABOSUN trial, cited from earlier work
[9] = system: metastatic renal cell carcinoma; conditions: CheckMate 9ER PK/PD study, Cavg up to day 1 of cycle 7; cited from earlier work
[10] = cited from earlier work
[11] = cited from earlier work; remark: listed apart in the source
[12] = cited from earlier work; remark: listed apart in the source
[13] = SD/PR patients (disease control)
[14] = patients with progressive disease (PD)
[15] = patients with relevant toxicity
[16] = patients without relevant toxicity
[17] = most frequent G3 toxicities, of the 30 patients
[18] = of the 30 patients with relevant toxicity

SMILES: CNC(=O)c1ccccc1Sc1ccc2c(/C=C/c3ccccn3)n[nH]c2c1 [Axitinib]
AUC at 4 weeks from treatment start associated with better OS and PFS [1]: > 300 ng·h/mL and 154 to 620 ng·h/mL
Css,trough associated with longer OS [1]: • >5 ng/ml associated with longer OS
Css,trough associated with ≥G2 asthenia [1]: > 7.1 ng/mL

SMILES: Cc1ccc(Nc2nccc(N(C)c3ccc4c(C)n(C)nc4c3)n2)cc1S(N)(=O)=O [Pazopanib]
Css,trough associated with PD [1]: < 15 µg/mL
Css,trough associated with PR/SD [1]: ≥ 15 µg/mL
Css,trough associated with longer PFS and greater tumor shrinkage [1]: ≥ 20.5 µg/mL

SMILES: CCN(CC)CCNC(=O)c1c(C)[nH]c(/C=C2\C(=O)Nc3ccc(F)cc32)c1C [Sunitinib]
AUCss and efficacy [1]: • Lower in PD patients compared with AUCss at treatment start.
AUCss associated with higher grade 3-4 toxicity [1]: • >2150 ng/ml/h higher grade 3-4 toxicity
Css,trough associated with longer PFS and TTF [1]: < 100 ng/mL
Css,trough associated with worse outcomes [1]: > 100 ng/mL

Mean Ctrough at 40 mg daily (SD) ([2]; 40 mg daily): 565 (283) ng/ml
Median Ctrough at 40 mg daily (IQR) ([2]; 40 mg daily): 477 (366-649) ng/ml
Mean Ctrough at 60 mg daily (SD) ([2]; 60 mg daily): 667 (375) ng/ml
Median Ctrough at 60 mg daily (IQR) ([2]; 60 mg daily): 564 (402-777) ng/ml
AUC ([2]; human, plasma, oral, Mean AUC (SD), whole population, from population PK model): 20900 ng·h/mL
Median measured cabozantinib plasma concentration ([2]; median daily dose 40 mg, median time 38 weeks): 500 ng/mL
Median Ctrough (IQR) ([2]; whole population): 500.2 (365.5-742.5) ng/ml
Mean Cmeas (measured blood concentration) ([2]; whole population, 76 mRCC patients, steady state, at least 8 h from last dose): 598.3 ng/mL
Mean Ctrough (SD) ([2]; whole population, Ctrough estimated from Cmeas by formula): 597.7 ng/ml and 597.7 (363.9) ng/ml
Mean Cl/F (SD) ([2]; whole population, from population PK model): 2.5 L/h
AUC ([3]; Mean AUC (SD), SD/PR patients (disease control)): 24600 ng·h/mL
AUC ([3]; Mean AUC (SD), patients with progressive disease (PD)): 17700 ng·h/mL
AUC ([3]; Median AUC (IQR), SD/PR patients (disease control)): 20000 ng·h/mL
AUC ([3]; Median AUC (IQR), patients with progressive disease (PD)): 16000 ng·h/mL
Mean Cl/F (SD) [4, 13]: 2.01 L/h
Mean Ctrough (SD) [4, 13]: 788.5 ng/mL
Median Cl/F (IQR) [4, 13]: 2.9 L/h
Mean Cl/F (SD) [4, 14]: 2.86 L/h
Mean Ctrough (SD) [4, 14]: 465.6 ng/mL
Median Cl/F (IQR) [4, 14]: 2 L/h
Median Ctrough (IQR) [4, 14]: 406 ng/mL
SMILES: COc1cc2nccc(Oc3ccc(NC(=O)C4(C(=O)Nc5ccc(F)cc5)CC4)cc3)c2cc1OC [cabozantinib]
Number of PR observed ([4]; RECIST 1.1): 7 patients
Ctrough threshold to detect disease progression (drug efficacy threshold) ([4]; ROC curve): 536.8 ng/mL
Proposed target Ctrough for efficacy in TDM ([4]; mRCC, real-life TDM): > 530 ng/mL
Number of patients with progressive disease ([4]; of 76 patients, RECIST 1.1, at data cut-off): 35 patients and 34 patients
Patients with PR observed ([4]; of patients, RECIST 1.1): 9.2%
Ctrough threshold to detect relevant toxicity ([5]; ROC curve): 617.7 ng/mL
AUC ([5]; Mean AUC (SD), patients with relevant toxicity): 28600 ng·h/mL
AUC ([5]; Mean AUC (SD), patients without relevant toxicity): 19800 ng·h/mL
AUC ([5]; Median AUC (IQR), patients with relevant toxicity): 21000 ng·h/mL
AUC ([5]; Median AUC (IQR), patients without relevant toxicity): 16000 ng·h/mL
Cmeas [5, 15]: 732 ng/mL
Median Ctrough (IQR) [5, 15]: 693 ng/mL
Mean Ctrough (SD) ([5]; patients with relevant toxicity (G3-4, or G2 requiring DR or DD)): 950.2 ng/mL
Cmeas [5, 16]: 531 ng/mL
Mean Ctrough (SD) [5, 16]: 574.1 ng/mL
Median Ctrough (IQR) [5, 16]: 521 ng/mL
G3 cutaneous rash [6, 17]: 16.7%
G3 hand-foot syndrome (HFS) [6, 17]: 26.7%
G3 hypertension [6, 17]: 50%
G3 vomiting [6, 17]: 10%
Number of patients who experienced a relevant toxicity ([6]; of 76 patients, at data cut-off): 30 patients
Patients with G2 event requiring a dose reduction (DR) [6, 18]: 20%
Patients with G2 event requiring a drug discontinuation (DD) [6, 18]: 26.7%
Patients with at least one G2 event requiring a DD or a DR [6, 18]: 46.7%
Patients with at least one G3 toxicity [6, 18]: 53.3%
G4 toxicity ([6]; study cohort): No patient
Dose reduction (DR) rate [7]: 60%
Drug discontinuation (DD) rate [7]: 9%
Grade 3-4 adverse event rate [7]: 74%
PFS, ORR and OS versus everolimus [7]: superiority over everolimus
PFS and ORR versus first-line standard sunitinib ([8]; first-line mRCC): superior to first-line standard sunitinib
Dose reduction (DR) rate [8]: 46%
Drug discontinuation (DD) rate [8]: 16%
Grade 3-4 adverse event rate [8]: 67%
Effect of average cabozantinib concentration (Cavg) on PFS [9]: no effect
Individual predicted average cabozantinib concentration at steady state ([10]; 20 mg daily): 375 ng/mL
Individual predicted average cabozantinib concentration at steady state ([10]; 40 mg daily): 750 ng/mL
Individual predicted average cabozantinib concentration at steady state ([10]; 60 mg daily): 1125 ng/mL
Cl/F, patients with a lower Cl/F ([10]; after oral administration): 1.3 L/h
Cl/F, patients with a standard Cl/F ([10]; after oral administration): 2.3 L/h
Biopharmaceutics Classification System class [11]: Class II
Cellular permeability in vivo [11]: high
Effect of PPI administration on cabozantinib efficacy and clinical PK [12]: no relevant effect
